Screening results deposited in PubChem by Broad Institute.
Only some compounds are listed: those with a hit (about 2.5% of all), similar ones and a draw of the others.
miR122 inh: blocks miR-122 activity in Huh7 sensor cells; Huh7 miR-122 Renilla luciferase sensor, 48 h; neutral wells = 0, positive control = 100; activation (reporter increase), % at 12.5 µM; hit rate 0.3% among 340,000; AID 602342;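 active = mean replicate activation score at least 90 and every replicate individually at or above 90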;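 note: higher luciferase means less miR-122 activity so hits act as miR-122 inhibitors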
SIRT5 block: blocks human SIRT5 desuccinylation of peptide. hit rate 1.1% among 330,000. Q9NXA8. inhibition, % at 15 µM. Purified SirT5, succinyl-peptide AMC, trypsin-coupled fluorescence; in the data active = inhibition above about 15%
Target sequence (Q9NXA8 whole entry, looked up): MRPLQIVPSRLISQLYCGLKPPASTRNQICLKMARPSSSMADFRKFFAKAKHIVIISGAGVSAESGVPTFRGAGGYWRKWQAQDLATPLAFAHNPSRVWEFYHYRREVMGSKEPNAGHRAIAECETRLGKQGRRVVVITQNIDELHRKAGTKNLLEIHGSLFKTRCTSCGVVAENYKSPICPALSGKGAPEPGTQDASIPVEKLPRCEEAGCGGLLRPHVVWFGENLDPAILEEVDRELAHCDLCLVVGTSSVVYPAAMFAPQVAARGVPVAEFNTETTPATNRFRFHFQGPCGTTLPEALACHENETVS
FGF22 binding-1: FGF22 (human) thermal shift binding | Q9HCT0 | recombinant FGF22 thermal shift, SYPRO orange fluorescence; percent of sucrose octasulfate shift, DMSO zero | activity (Tm shift, normalised), % at 9.99 µM | hit rate 1.5% among 340,000 | AID 651658;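 active = mean Tm shift, scaled 0 neutral to 100 positive control, at about 1.3% or above, every replicate too, limit read from the data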
Target sequence (Q9HCT0 whole entry, looked up): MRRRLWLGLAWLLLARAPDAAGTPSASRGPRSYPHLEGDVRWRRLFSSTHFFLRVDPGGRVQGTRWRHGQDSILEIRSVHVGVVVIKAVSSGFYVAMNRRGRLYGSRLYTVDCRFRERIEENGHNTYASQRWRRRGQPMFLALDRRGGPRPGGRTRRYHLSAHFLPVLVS
S100A4 MyoIIA: S100A4-myosin IIA interaction inhibition. inhibition, % at 10.7 µM. AID 652163. hit rate 0.14% among 360,000. S100A4/TAMRA-MyoIIA peptide fluorescence polarization;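 active = mean inhibition of at least 70% across replicates, with every replicate also reaching that level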
Target sequence (P26447 whole entry, looked up): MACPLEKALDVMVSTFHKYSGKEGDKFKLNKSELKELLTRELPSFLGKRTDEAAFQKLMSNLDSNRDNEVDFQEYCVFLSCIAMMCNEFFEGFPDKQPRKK
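incubation = readout 5 min after mixing, signal stable up to 60 min | system = S100A4 monomer protein | buffer or medium = HEPES pH 7.2 with CaCl2, KCl, NaCl, DTT, Triton | benchmarks = neutral control DMSO, positive control TFP | also added = fluorescent myosin IIA peptide, 5 nM | compound dosing = one concentration per compound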
E-selectin induc: induces E-selectin expression in human endothelial cells | P16581 | HUVEC E-selectin immunofluorescence imaging; normalized: neutral wells 0, TNF-alpha wells 100 | activation, % at 7.58 µM | hit rate 0.37% among 260,000 | AID 686992;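 active = mean E-selectin-positive cell signal at least 10% of the positive control, reached in at least 60% of replicates, without over 20% cell loss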
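Material: HUVEC primary endothelial cells; Amount: 3,000 cells per well; Dosing: single concentration; Medium: EGM-2 growth medium on 0.1% gelatin-coated wells; Read-out basis: percent E-selectin-positive cells; Signal: immunofluorescence imaging; Control set: TNF-alpha, DMSO.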
FGF22 binding-2: binds human FGF22 shifting its melting temperature; shares compounds with FGF22 binding-1; recombinant FGF22 thermal shift, SYPRO orange fluorescence; thermal shift activity, °C (ΔTm) at 38 µM; hit rate 2% among 1,000;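 active = fitted rise in melting shift crosses a set limit at or below the top valid dose tested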
SYPRO no-protein: counter-screen for FGF22 binders: compound-only thermal shift, no protein. shares compounds with FGF22 binding-1. compound-only SYPRO orange thermal shift counter-screen. AC50, µM (highest dose often 38 µM). hit rate 2% among 1,000. AID 743019;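 active = rising signal whose fitted curve reaches the 0.54 level within the top valid dose, showing a melting point, actives reach about 13 µM in these data; inactive = the rest, including activity in the opposite direction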; note: value is where the raw curve crosses a fixed level and not half-maximal
Numbers without * were called inactive; i = inactive; . = not tested or not shown; ! = repeats disagree; [ ] = remark or other dose.

SMILES	miR122 inh	SIRT5 block	FGF22 binding-1	S100A4 MyoIIA	E-selectin induc	FGF22 binding-2	SYPRO no-protein
O=C(C1CC1)N1CCCCN2[C@H](C1)[C@H](c1ccc(-c3ccncc3)cc1)[C@@H]2CO	5.9[16.7 µM]	.	.	.	.	.	.
COc1ccc2[nH]cc(CCNS(=O)(=O)c3ccc(NC(C)=O)cc3)c2c1	3.7	3.1	0.1	0.9	.	.	.
COc1ccc(NC(=O)N(C)C[C@@H]2Oc3ccc(NC(=O)NC(C)C)cc3CC(=O)N([C@H](C)CO)C[C@@H]2C)cc1	-5.2[16.7 µM]	-4.5	14.8*!	4.3	0.1	0.077	i
O=C(C[C@@H]1C=C[C@H](NC(=O)Nc2cc(F)ccc2F)[C@H](CO)O1)Nc1ccc(-c2ccccc2)cc1	.	-1.7	1.8*	-3.2	0.4	-0.262	i
OC[C@H]1[C@@H]2c3ccccc3NC[C@@H]2N1Cc1ccccc1Cl	-21.4[16.7 µM]	4.9	1.4*	-2.4	0.0	0.227[42 µM]	i
CCC(C)NC(=O)CN1C(=O)c2cccc3cccc1c23 (centres undefined)	4.0	-2.3	-0.3	-3.2	.	.	.
CC(C)NC(=O)N(C)C[C@H]1Oc2c(NC(=O)Nc3ccccc3)cccc2C(=O)N([C@@H](C)CO)C[C@H]1C	-8.1[16.7 µM]	0.1	0.0	3.6	0.2	.	.
COc1ccc2c3c(n(C)c2c1)[C@@H](CO)N(C(=O)Nc1ccc(F)cc1)CC31CCN(C(=O)c2ccccc2F)CC1	.	-3.7	-0.1	-3.6	-0.3	.	.
COc1ccc(C(=O)N=c2sc3ccccc3n2C)cc1OC	-3.4	-0.4	1.6*	3.9	.	0.202	i
COc1cccc(NC(=O)CN(C)C(=O)c2ccc(N3CCCCC3)c([N+](=O)[O-])c2)c1	2.8	1.2	2.1*	1.4	-1.0	0.304	i
NS(=O)(=O)c1ccc(NC(=O)COc2ccc(Cl)cc2)cc1	-2.7	-5.3	-0.3	-2.3	-0.1	.	.
Cc1noc(C)c1NC(=O)Nc1ccc2c(c1)CC(=O)N([C@@H](C)CO)C[C@@H](C)[C@@H](CN(C)Cc1ccc(-c3ccccc3)cc1)O2	-4.8[16.7 µM]	-1.3	0.3	8.2	1.3	.	.
COc1ccc(/C=N/NC(=O)c2ccc(NS(=O)(=O)c3cccs3)cc2)cc1	1.4	5.5	1.7*	-14.1	-1.1	-0.093	i
Cn1cccc1CC(=O)NNC(=O)Nc1cccc(Cl)c1	.	-0.9	0.0	-2.3	-8.4	.	.
O=C(CC1CC1)Nc1ccc2c(c1)[C@H]1C[C@@H](CC(=O)N3CCOCC3)O[C@H](CO)[C@H]1O2	4.6[16.7 µM]	.	-0.1	.	-0.2	.	.
CCC(=O)N1C[C@@H]2[C@H](c3ccccc31)[C@H](CO)N2C(=O)Nc1ccccc1F	10.5[16.7 µM]	3.0	-0.4	10.1	-0.2	.	.
O=C(C[C@@H]1C=C[C@H](NC(=O)CN2CCOCC2)[C@@H](CO)O1)NCCc1ccccc1	.	0.9	0.3	8.6	-0.2	.	.
C[C@@H]1CN([C@@H](C)CO)S(=O)(=O)c2ccc(-c3cncnc3)cc2O[C@@H]1CN(C)C(=O)C1CCCCC1	.	6.1	-0.1	-1.0	-0.1	.	.
CC(C)NC(=O)N1CCCCN2[C@H](CO)[C@@H](c3ccc(C#Cc4ccccc4)cc3)[C@@H]2C1	-10.3[16.7 µM]	.	0.0	.	0.1	.	.
Cc1ccc(-c2ccc([C@@H]3[C@@H](CO)N4CCCCN(C(=O)c5ccncc5)C[C@@H]34)cc2)cc1	-5.2[16.7 µM]	-0.8	-0.4	3.0	0.0	.	.
O=C(Nc1c2c(nc3ccccc13)CCCC2)c1ccccc1F	2.5	-3.5	0.2	-2.9	.	.	.
COc1ccc(NC(=O)N(C)C[C@@H]2Oc3ccc(NS(=O)(=O)c4ccc(OC)cc4)cc3CC(=O)N([C@H](C)CO)C[C@@H]2C)cc1	-8.8[16.7 µM]	0.5	7.6*	8.2	-0.1	-0.035	i
Cc1cccc(C(=O)NNC(=O)c2ccc(NS(=O)(=O)c3cccs3)cc2)c1C	-1.4	2.0	1.9*	-4.1	.	-0.09	i
COc1ccc(N2C(=O)C(CC(=O)Nc3ccccc3)N(Cc3ccccn3)C2=S)cc1 (centres undefined)	2.4	-3.6	1.7*	-2.2	0.2	-0.015	i
COc1ccc(S(=O)(=O)Nc2ccc3c(c2)C(=O)N([C@H](C)CO)C[C@H](C)[C@H](CN(C)CC2CC2)OCCCC[C@H](C)O3)cc1	-0.3[16.7 µM]	-2.4	1.4*	-7.0	1.3	0.018	i
SMILES	miR122 inh	SIRT5 block	FGF22 binding-1	S100A4 MyoIIA	E-selectin induc	FGF22 binding-2	SYPRO no-protein
CCC(=O)Nc1ccc2c(c1)C(=O)N(C)C[C@H](OC)[C@@H](C)CN(C(=O)CC)[C@@H](C)CO2	.	2.2	1.5*	-2.2	-0.4	0.128[42 µM]	i
NS(=O)(=O)c1cccc(NC(=O)c2ccc(NS(=O)(=O)c3cccc([N+](=O)[O-])c3)cc2)c1	-1.0	-3.4	3.1*	-4.1	-0.1	0.27	i
CCOC(=O)Cc1csc(NC(=O)CSc2nnc(C)n2C)n1	-8.3	.	.	.	.	.	.
CCC(=O)Nc1ccc2c(c1)C(=O)N(C)C[C@@H](OC)[C@@H](C)CN(CCC(F)(F)F)[C@@H](C)CO2	-2.7[16.7 µM]	2.6	-0.2	-3.3	-0.1	.	.
COc1ccc(NC(=O)CN(C)C(=O)c2cc(S(=O)(=O)N3CCCCCC3)ccc2OC)cc1	-1.0	7.0	-0.1	-2.3	0.5	.	.
COc1ccc(N2C(=O)C(CC(=O)Nc3ccccc3)N(Cc3ccc4c(c3)OCO4)C2=O)cc1 (centres undefined)	20.9	-4.7	1.4*	8.0	.	0.043	i
O=C(Nc1cccc2ccccc12)c1cccc([N+](=O)[O-])c1	5.6	-4.6	1.7*	-0.8	0.9	0.084	i
C[C@H](CO)N1C[C@H](C)[C@@H](CN(C)C(=O)NC2CCCCC2)Oc2cc(/C=C/c3ccccc3)ccc2S1(=O)=O	-21.2[16.7 µM]	-6.9	0.0	10.0	.	.	.
Cc1ccc(S(=O)(=O)NCC[C@@H]2CC[C@@H](NC(=O)c3ccccn3)[C@@H](CO)O2)cc1	.	-0.8	-0.5	3.3	-0.5	.	.
